Source: PubChem (several laboratories)
Shown are actives, neighbours in structure and some others; about 3.8% of the full set was active somewhere.
Yeast life ext: compounds extending yeast replicative lifespan, primary screen, S. cerevisiae, OD615 | inhibition of the nicotinamide effect, % at 10 µM | 130,000 tested, 0.68% active | AID 775, 2007 | S. cerevisiae growth with nicotinamide; deaD strain in restrictive glucose medium;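 active means inhibition above a set limit, placed 3 SD over the median of all compounds, cut at about 26% in these data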
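Test system: DeaD-strain S. cerevisiae / Buffer or medium: restrictive glucose medium / Also added: nicotinamide 1.5 mM / Doses: one concentration, 10 µM, DMSO 0.25% / Schedule: 48 h at 30 °C / Signal: OD615 measurement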
RAM network inh: inhibitors of the yeast RAM network, primary screen, dse1pr::URA3 reporter, 5-FOA selection | inhibition, % at 50 µM | S. cerevisiae dse1pr::URA3 reporter, 5-FOA growth OD615, 2 d; analog-sensitive cbk1-as2 kinase mutant strain | AID 868, 2007 | 190,000 tested, 1.8% active;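 active means inhibition above a set limit, 3 SD over mean compound inhibition, cut at about 8.4% in these data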;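 further: inhibition rescues growth on 5-FOA so higher OD means more RAM inhibition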
Yeast growth inh: growth inhibitors of yeast BB579 in restrictive medium, primary screen, yeast lifespan-shortening project, S. cerevisiae. inhibition, % at 10 µM. 140,000 tested, 0.51% active. OD615, 48 h. AID 804, 2007;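 active means inhibition above a set limit, 3 SD over the mean compound inhibition, cut at about 44% in these data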
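Test system: Saccharomyces cerevisiae DeaD strain BB579, replicative lifespan model yeast | Buffer or medium: Restrictive CSMM-D medium | Doses: One dose, 10 µM compound with 0.25% DMSO | Incubation: 48 h exposure, 30 °C | Detection: Culture absorbance at 615 nm | Control set: Amphotericin B at 10 µg/mL as positive control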
SDO1 yeast rescue: growth rescue of sdo1-depleted yeast, primary screen, S. cerevisiae, bone marrow failure model. z-score at 10 µM. 140,000 tested, 0.21% active. S. cerevisiae sdo1-depleted JHY4D growth rescue, OD600 30 h; stronger effect = higher value; pdr5 snq2 efflux-pump mutant strain;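 active means z-score above 3 at both the 24 hr and the 30 hr optical density reads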
Measles CPE: compounds protecting cells from measles virus cytopathic effect, primary screen, measles RdRp inhibitor project, single point, MLSMR library, absorbance; AID 841, 2007; Measles virus-infected cells, CPE protection; protection (pct of control), % at 4 µM; 140,000 tested, 1.5% active; in the data active means protection mostly above about 24%, no sharp cut-off; inactive means mostly below about 26%
Hits are given with their value; . = inactive; / = no result given.

SMILES | Yeast life ext | RAM network inh | Yeast growth inh | SDO1 yeast rescue | Measles CPE
COc1ccc(S(N)(=O)=O)cc1C(=O)NCC1(N2CCCCC2)CCCCC1 | . | . | . | . | .
COC(C(=O)Nc1ccc(S(=O)(=O)Nc2ccc(F)cc2)cc1)c1ccccc1 (centres undefined) | . | . | . | . | .
COc1cc(-c2nc(-c3ccc4c(c3)-c3ccccc3S4(=O)=O)c(-c3ccccc3)[nH]2)cc(OC)c1OC | . | . | . | . | .
Cc1ccc(C(=O)NCCc2ccc(S(N)(=O)=O)cc2)cc1[N+](=O)[O-] | / | . | / | / | /
NC(=O)CN(c1ccccc1)C1SC(=O)N(Cc2ccccc2)C1=O (centres undefined) | . | . | . | . | .
CCOC1=NN(c2ccc(Cl)cc2)C(=O)/C1=C\N(C)C | / | . | / | / | /
CCOC(=O)c1c(/N=C/N(C)C)sc(/C=N/Nc2ccccc2)c1-c1ccc(Cl)cc1 | . | . | . | . | .
Cc1nc2ccc(NC(=S)NC3CCCCC3)cc2nc1C | / | . | / | / | /
CCn1c(SCC(=O)Nc2oc(-c3ccccc3)c(-c3ccccc3)c2C#N)nnc1-c1ccncc1 | . | . | . | . | .
CN(CCc1cnn(C)c1)Cc1cn[nH]c1-c1ccc(-c2ccccc2)cc1 | / | . | / | / | /
O=c1oc(-c2ccc([N+](=O)[O-])cc2)nc2ccc(O)cc12 | / | . | / | / | /
CCCCCCCCCCCCCCCC(O)C(N)CO (centres undefined) | . | . | 100 | . | .
COc1ccc(/C=C(/C(=O)NCc2ccccc2)c2ccccc2)cc1 | . | 11 | . | . | .
COc1ccc(S(=O)(=O)n2ccc(-c3cnc(-c4ccccc4)s3)n2)cc1 | . | 9.3 | . | . | .
CN1CCC(NC(=O)c2ccncc2)CC1 | / | . | / | / | /
CSc1nsc(SC)c1C(=O)N1CCN(S(=O)(=O)c2ccc(C)cc2)C1C(C)C (centres undefined) | / | . | . | . | .
CS(=O)(=O)N1CC(C(=O)NC2CC2)Oc2ccc(Cl)cc21 (centres undefined) | . | . | . | . | .
Oc1cccc(C=NCc2ccccc2)c1O | . | . | 98 | . | .
O=C(C1=C[C@H](c2ccc3c(c2)OCO3)C[C@H](OCc2ccc(CO)cc2)O1)N1CCOCC1 | / | 10 | / | / | /
CN(C)S(=O)(=O)c1cccc(NC(=O)c2ccc(N3CCOCC3)c([N+](=O)[O-])c2)c1 | . | . | . | . | .
N#Cc1c(Nc2ccccc2)sc(C(=O)c2ccccc2)c1N | . | . | . | . | 68
CCOC(=O)c1sc(=S)n(-c2ccccc2Cl)c1SC | . | 8.8 | . | . | .
COc1ccc(C2OC(=O)CC2C(=O)NCc2ccccc2Cl)cc1OC (centres undefined) | / | . | / | / | /
CCOc1cc(OCC)cc(C(=O)Nc2cccc(C(C)=O)c2)c1 | . | . | . | . | .
COc1ccccc1/C=C/C=N/n1c(-c2ccc(C)cc2)n[nH]c1=S | . | . | . | . | .
SMILES | Yeast life ext | RAM network inh | Yeast growth inh | SDO1 yeast rescue | Measles CPE
O=[N+]([O-])c1ccc(N/N=C/c2ccc[nH]2)cc1 | . | 8.9 | 87 | . | .
Oc1c(Br)cc(Cl)cc1C=Nc1ccccc1Br | . | . | 65 | . | .
Cc1ccc(NC(=O)c2ccc(N/N=C/c3cccc(O)c3)c([N+](=O)[O-])c2)cc1 | . | 9.0 | . | . | .
Cc1cc(Nc2ccc(Cl)cc2)nc(NCc2ccccc2)n1 | . | 8.4 | . | . | .
CC1(C)CC(=O)C(C(c2cccc([N+](=O)[O-])c2)C2C(=O)CC(C)(C)CC2=O)C(=O)C1 | 27 | . | . | . | .
CCNS(=O)(=O)c1ccc(NC(=S)NCC2CCCO2)cc1 (centres undefined) | / | . | / | / | /
CCCc1nn(C)c2c1C(c1ccncc1)C(C#N)=C(N)O2 (centres undefined) | . | . | . | . | 40
Cc1cccc(/C=C2\CCC(=C3SCCCS3)C2=O)c1 | . | 9.4 | . | . | .
Cc1ccc(Oc2cc(C)nc(-c3ccccc3O)n2)cc1 | . | 9.4 | . | . | .
COC(=O)c1sc(S(=O)(=O)Nc2ccc(C)cc2)c(C(=O)OC)c1C | 38.0 | . | . | . | .
COc1ccc(NC(=O)CC(NCc2ccccn2)C(=O)O)cc1 (centres undefined) | / | . | / | / | /
CCC(CC)c1nnc(NC(=O)CCCN2C(=O)c3ccccc3C2=O)s1 | . | . | . | . | .
COc1ccccc1-c1cc(C(=O)Nc2ccccc2SC)no1 | . | 9.0 | . | . | .
COc1ccc(C/C(C)=N/NC(=S)Nc2ccccc2)cc1 | . | . | . | . | .
CC(=O)Nc1ccc(S(=O)(=O)N2CCCCC2c2cccnc2)cc1 (centres undefined) | . | . | . | . | 28.5
CCOc1ccc(N2C(=O)CC(Sc3nc(-c4cccs4)cc(C(F)(F)F)c3C#N)C2=O)cc1 (centres undefined) | . | 10.8 | . | . | .
O=C(N/N=C1\CC2CC=CC12)c1ccc(COc2ccccc2)cc1 (centres undefined) | . | . | 54 | . | .
COc1ccc(/C=C/C(=O)Nc2cccc(S(=O)(=O)N3CCCC3)c2)cc1OC | / | 8.5 | / | / | /
COc1ccc(C(=O)C(OC(=O)c2ccccc2)c2ccccc2)cc1 (centres undefined) | . | 10 | . | . | .
CN(C)/C=C1\SC(=S)N(N2C(=O)C3C4C=CC(C4)C3C2=O)C1=O (centres undefined) | / | . | / | / | /
COc1ccc2c3c(cccc13)C(=O)N(O)C2=O | 58 | . | . | . | .
CC(C)(C)c1[nH]nc2c1C(c1ccc(OC(=O)c3ccco3)cc1)C(C#N)=C(N)O2 (centres undefined) | . | 10 | . | . | .
O=C(Nc1ccc(Br)cc1)c1ccc(Br)c(S(=O)(=O)Nc2cccnc2)c1 | . | . | . | . | 45.5
CC(Oc1ccc(-c2nccc(-c3ccccn3)n2)cc1)C(=O)NN (centres undefined) | . | . | . | . | .
COc1cccc(-c2cc(C(=O)Nc3cccc(O)c3)no2)c1 | . | 9.2 | . | . | .
SMILES | Yeast life ext | RAM network inh | Yeast growth inh | SDO1 yeast rescue | Measles CPE
Cc1ccc2nc(NC(=O)c3ccc(Cn4cc(Cl)cn4)o3)sc2c1 | . | . | . | . | .
Cc1c(Cl)cccc1NC(CC(=O)c1ccccc1)C(=O)OCC(=O)c1cccs1 (centres undefined) | . | . | . | . | .
CCc1cc2c(SCC(=O)C(C#N)=C3N(C)c4ccccc4N3C)ncnc2s1 | . | 9.0 | . | . | .
NC(=O)c1ccsc1NC(=O)CSc1nc2ccccc2c(=O)n1CCCO | . | 8.9 | . | . | .
CCCOC(=O)CSc1nc(N)c(C#N)c(-c2ccco2)c1C#N | / | 9.3 | . | . | .
Cc1csc(NC(=O)C2CCN(C(=O)c3ccccc3C)CC2)n1 | / | . | / | / | /
COC(=O)c1ccc(C(=O)OC)c(NC(=O)CSc2cccc[n+]2[O-])c1 | . | . | 99 | . | .
